In ChEMBL document CHEMBL1130423, “Design, synthesis, and biological evaluation of new growth inhibitors of Trypanosoma cruzi (epimastigotes)” (J Med Chem, 1997) one finds IC50 data, which are given here for 25 compounds.

For orientation: IC50 means the midpoint of a concentration-inhibition curve. Read a high IC50 as lower potency.

The test has as its system Trypanosoma cruzi. Briefly: Inhibitory concentration against Trypanosoma cruzi (epimastigotes). It is filed as functional, organism-based. An outline of the steps: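 T. cruzi epimastigotes (Y strain) grown at 28 °C in brain-heart infusion (37 g/L) medium with hemin chlorohydrate (20 mg/L) and 10% newborn calf serum. Initial inoculum 2-3 × 10^6 cells/mL, counted in a Neubauer chamber. Each drug tested at four concentrations with a drug-free control per group. Growth read as absorbance at 600 nm against medium blank. Percent inhibition taken from the start-to-end absorbance change relative to control.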
The compound `COc1ccc(OCCOC2CCCCO2)cc1` (stereo not given) displayed a concentration for half-maximal inhibition (IC50) of 218 µM. In the case of `CC(C)=CCC/C(C)=C/CC/C(C)=C/COC1CCCCO1` (stereo not given), the concentration for half-maximal inhibition (IC50) stood at 78 µM. To `c1ccc(Oc2ccc(OCCOC3CCCCO3)cc2)cc1` (stereo not given) belongs 138 µM; to `CCNC(=O)OCC(O)COc1ccc(Oc2ccccc2)cc1` (stereo not given), 233 µM. Then `C=COC(=O)OC(C)COc1ccc(Oc2ccccc2)cc1` (stereo not given), with > 240 µM; and `C=COC(=O)OCCCOc1ccc(Oc2ccccc2)cc1`, with 260 µM; and `OC(c1ccccc1)c1ccc(OCCOC2CCCCO2)cc1` (stereo not given), with > 500 µM. Then `CCSC(=O)OC/C=C(\C)CC/C=C(\C)CCC1OC1(C)C` (stereo not given), with 210 µM. Turning to `COc1ccc(OCCO)cc1`, the half-inhibitory concentration (IC50) is > 500 µM. Then `CCNC(=O)OCCOc1ccc(OC)cc1`, with > 300 µM. Then `C=CCOc1ccc(C(=O)c2ccccc2)cc1`, with 129 µM.

Consider `CCNC(=O)OCCOc1ccc(C(=O)c2ccccc2)cc1`, for which the IC50 is > 300 µM. Regarding `CCNC(=O)OC/C=C(\C)CC/C=C(\C)CCC=C(C)C`, 147 µM corresponded to half-maximal inhibition (IC50). `OCC(O)COc1ccc(Oc2ccccc2)cc1` (stereo not given) gave a 50% inhibitory concentration (IC50) of 270 µM. Against the preceding compound, the IC50 is about 1.8-fold higher. Consider `COc1ccc(OCCCOC2CCCCO2)cc1` (stereo not given), for which the half-maximal inhibitory concentration (IC50) is > 300 µM.

The compound `CCNC(=O)OC/C=C(\C)CCC=C(C)C` had an IC50 of 176 µM. Then `O=C(c1ccccc1)c1ccc(OCCO)cc1`, with > 400 µM; and `C=COC(=O)OC/C=C(\C)CC/C=C(\C)CCC=C(C)C`, with > 500 µM. To `OC(COc1ccc(Oc2ccccc2)cc1)COC1CCCCO1` (stereo not given) belongs 142 µM. `CC(C)=CCC/C(C)=C/COC1CCCCO1` (stereo not given) came in with a 50% inhibitory concentration (IC50) of 68 µM.

Compound `O=C(c1ccccc1)c1ccc(OCCOC2CCCCO2)cc1` (stereo not given) showed an IC50 of 268 µM. Then `CCNC(=O)OC(C)COc1ccc(OC)cc1` (stereo not given), with > 350 µM. To `COc1ccc(OCC(C)O)cc1` (stereo not given) belongs > 500 µM; to `CCNC(=O)OCCCOc1ccc(OC)cc1`, > 350 µM.

`C=CCOc1ccc(OC)cc1` [1-allyloxy-4-methoxybenzene] had a 50% inhibitory concentration (IC50) of 209 µM.
